KCC2 mod: modulators of human KCC2 chloride dependent transport | Q9H2X9 | KCC2 cells, thallium flux FluoZin-2 fluorescence | B-score of Tl+ flux slope (higher = more flux/activation; lower = inhibition) at 10 µM | actives 2.2% (n = 190,000) | AID 1456;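 active = thallium flux slope and its plate-corrected score both differing from the plate sample mean at a set confidence after two filtering rounds, in either direction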;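 also: slope of fluorescence scaled to starting intensity during 10 to 20 s after thallium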
Autophagy mod: alters autophagy in cells; actives 0.98% (n = 190,000); calls only at 10 µM (by protocol); MEF GFP-LC3 puncta imaging; test concentration mostly 10 µM;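 active = percentage of spot-positive cells more than 3 SD above its plate mean, without a fluorescence outlier flag or 80% toxicity; inconclusive = no clear call, values can overlap the other calls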;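 also: spot-positive cell cutoff set from DMSO-treated cells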
Redox H2O2 prof: compounds producing H2O2 with reducing agent – biochemical, NIH compound library profiling, artefact control for MLSCN library redox annotation, primary screen; DTT-dependent redox cycling H2O2, phenol red/HRP absorbance; 100% = 100 µM peroxide control, 0% = buffer; activation, % at 10 µM; actives 0.03% (n = 200,000);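 active = activation of at least 50% relative to the plate's high and low controls in the primary single-dose screen; inactive = activation below 50%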;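 also: compound incubated with DTT at 0.8 mM final as the reducing agent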
Dynein cargo inh: blocks dynein driven cargo transport along microtubules. 3617.4 mouse cells, GR-EGFP nuclear translocation imaging; test concentration mostly 20 µM; stimulated with dexamethasone, 1 µM; stronger effect = lower value. z-score, hits read low. actives 0.47% (n = 220,000). AID 1381;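 active = plate z-score of nuclear minus cytoplasmic receptor signal below a set negative limit, without overly bright fluorescence or cell loss, cut at about -3.5 in these data, passing the limit was not always enough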;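 also: z-score of nuclear minus cytoplasmic ring GR-EGFP intensity difference per well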
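medium = tetracycline-free induction medium containing charcoal-stripped FBS | probe or stimulus = dexamethasone, 1.0 µM final | timing = 48 h induction, then 1 h compound, then 30 min agonist, 37 °C | detection = automated 10x imaging of fixed Hoechst-stained cells | read-out basis = nuclear versus cytoplasmic GR-EGFP signal, averaged per well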
ROMK mod: human ROMK K+ channel modulation, primary screen; actives 2% (n = 130,000); P48048; B-score at 10 µM; AID 1918; Tet-inducible ROMK, thallium flux fluorescence; actives lie on both sides;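 active = signal ratio slope over the read window, or its plate-corrected B-score, at least 3 SD from the plate mean, either direction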;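 also: B-score of the F/F0 ratio slope over 7 to 12 s after thallium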
Target sequence (P48048 whole entry, looked up): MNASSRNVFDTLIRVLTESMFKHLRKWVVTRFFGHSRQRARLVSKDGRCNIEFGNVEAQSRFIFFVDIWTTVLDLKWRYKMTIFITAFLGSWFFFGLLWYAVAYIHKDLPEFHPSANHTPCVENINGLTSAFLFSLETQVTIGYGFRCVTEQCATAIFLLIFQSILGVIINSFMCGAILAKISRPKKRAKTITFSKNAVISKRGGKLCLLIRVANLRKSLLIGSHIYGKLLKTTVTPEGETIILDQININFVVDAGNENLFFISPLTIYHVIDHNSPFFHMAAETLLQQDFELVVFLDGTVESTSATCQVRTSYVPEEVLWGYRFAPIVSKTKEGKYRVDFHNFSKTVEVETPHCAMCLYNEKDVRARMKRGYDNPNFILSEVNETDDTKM
Dynein confirm: dynein cargo transport inhibition, confirmation. shares compounds with Dynein cargo inh. 3617.4 GR-EGFP nuclear translocation imaging, dexamethasone-induced. calls only at 20 µM. actives 69% (n = 1,000);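 active = inhibition of receptor movement into the nucleus at or above a set limit in both runs, with normal cell brightness and cell count; inconclusive = limit reached in only one run, brightness and count normal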;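 also: dexamethasone at 1 µM final in well for 30 min; nuclear minus cytoplasmic GR-EGFP mean intensity difference in channel 2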
* hit, by the source's call; i = inactive; u = inconclusive; x = not tested or not shown; + = active, no number. Rows were chosen to be rich in hits. Some 4.1% of all compounds tested hit in one or more screens of this group.

SMILES | KCC2 mod | Autophagy mod | Redox H2O2 prof | Dynein cargo inh | ROMK mod | Dynein confirm
O=C(COc1cccc2ccccc12)NCc1cccnc1 | -2.25 | i | -0.9 | 0.456 | 0.507 | x
CCOC(=O)C(=Cc1c[nH]c2ccc(S(=O)(=O)N(C)C)cc12)C(=O)OCC | -0.409 | x | x | -4.71* | x | +
N#Cc1ccc(-c2csc(NNC(=O)c3ccccc3)n2)cc1 | x | i | 2.0 | 0.361 | x | x
CCC(=O)NC(=S)Nc1ccc(NC(=O)COc2ccccc2)cc1 | 2.09 | i | 0.3 | -0.0902 | x | x
COC(=O)c1ccc(-n2c(C)cc(C(=O)CCl)c2C)cc1 | -1.99 | i | 0.1 | -5.05* | x | +
CCn1c(Cl)c(C=O)s/c1=N\S(=O)(=O)c1ccccc1 | -2.15 | x | x | -7.03* | x | +
COc1ccc(C(=O)CC(Nc2ccc([N+](=O)[O-])cc2)c2ccc(OC)cc2)cc1 (stereo unspecified) | -0.696 | i | 0.7 | -0.41 | x | x
CCOC(=O)CSC1=NC(=O)/C(=C\c2ccc(Cl)cc2)S1 | 1.04 | i | 2.5 | -4.05* | x | i
CCOC(=O)CC1C(=O)NCCN1c1nc2ccc(C)cn2c(=O)c1/C=C1\SC(=S)N(C(C)CC)C1=O (stereo unspecified) | i | x | x | -3.65 | x | +
Cc1cccc(C2c3[nH]c4ccccc4c3CCN2C(=O)c2cc(CC(C)C)[nH]c(=O)n2)n1 (stereo unspecified) | 0.147 | i | -1.1 | -0.214 | 0.463 | x
O=C(COC(=O)c1cc(-c2ccccc2)nc2ccccc12)Nc1ccc2c(c1)OCO2 | 0.697 | i | 0.5 | -0.962 | x | x
CN(C)c1cccc(C(=O)N/N=C/c2ccsc2)c1 | 1.09 | i | 0.7 | -0.0124 | 0.0265 | x
Cc1ccc(C)c(C(=O)CN2C(=O)NC3(CCC(C)CC3)C2=O)c1 (stereo unspecified) | -0.0446 | i | 0.5 | 0.711 | x | x
CN1CCN(Cc2nc3ccccc3c(=O)n2Cc2nc(-c3ccc([N+](=O)[O-])cc3)cs2)CC1 | -0.179 | i | 0.0 | -3.67* | x | i
O=C(c1ccccc1Sc1ccccc1[N+](=O)[O-])N1CCCCC1 | x | i | -0.7 | -0.386 | 0.432 | x
COc1ccc(-c2cccc([C@H]3[C@@H]4C=CCC[C@@]4(C)C(=O)N3Cc3ccccc3)c2)cc1 | -0.128 | x | x | -3.6* | x | +
O=C1C=CC2C(c3ccc4c(c3)OCO4)CC1N2Cc1ccccc1 (stereo unspecified) | -0.825 | i | -0.1 | -3.8* | x | +
COC(=O)CN1C(c2ccc(OC)cc2)=Nc2ccc(Cl)cc2C1c1ccccc1 (stereo unspecified) | -1.23 | i | -0.1 | 2.99 | x | x
OC(CNCCc1ccc(Cl)cc1)COc1ccc2ccccc2c1 (stereo unspecified) | 0.502 | i | -1.9 | -8.18* | -2.14 | i
CCOC(=O)C(=Cc1ccc(-n2ccnc2)cc1)C(=O)OCC | -0.441 | i | -1.8 | -5.59* | -1.03 | +
COc1ccc(C(=O)/C=C/C(=O)N(CC(=O)NCCC(C)C)Cc2cccs2)c(O)c1 | 0.304 | i | 0.0 | -6.14* | -1.59 | +
COc1cc(OC)nc(-n2ncc(Br)c(Br)c2=O)n1 | -1.38 | i | 0.2 | -3.52* | -0.755 | +
CCOc1cc(CNn2cnnc2SCC(=O)NC(C)(C)C)ccc1OCC(=O)NC(C)(C)C | -0.427 | i | -0.3 | -0.662 | 0.32 | x
[O-][N+]1=c2ccc(Nc3ccccc3)cc2=NC12CCCCC2 | -0.734 | i | 2.3 | -1.38 | -1.55 | x
Cc1ccc(C(=O)Nc2nc3ccccc3n2CCN2CCCC2)cc1 | -0.0157 | i | 2.2 | 1.64 | -0.508 | x
SMILES | KCC2 mod | Autophagy mod | Redox H2O2 prof | Dynein cargo inh | ROMK mod | Dynein confirm
CN(C)CC(C(=O)c1ccccc1)c1ccccc1 (stereo unspecified) | 1.02 | i | -2.5 | -3.72* | x | +
Cc1nc(NC(=O)c2cccs2)ccc1Br | -1.28 | i | -0.3 | -0.471 | -0.119 | x
COc1cc(N2CCCC2)c(OC)cc1/C=C1/NC(=S)NC1=O | -2.72 | + | -0.5 | -4.39 | x | i
COc1ccc(-c2cc3ccccc3n2CC(O)CN2CCCCC2)cc1 (stereo unspecified) | -0.553 | x | x | -0.107 | -0.201 | x
N#CC(C#N)=C1C=C2C=C(N3CCCCC3)CCC2CC1 (stereo unspecified) | i | u | 0.1 | -7.32* | x | +
COc1ccccc1C1Nc2cccc3cccc(c23)N1 | -0.742 | i | -0.2 | -4.69* | -0.413 | i
CCCc1cc(NC(=O)CCl)n(-c2ccccc2)n1 | 0.456 | i | 1.2 | -4* | -0.218 | +
COc1ccc(C(=O)N(Cc2ccco2)Cc2cccs2)c(O)c1 | -0.738 | i | 0.2 | 0.435 | x | x
Cc1cc(C)cc(C(=O)NCC(=O)OCC(=O)NCC(F)(F)F)c1 | -0.781 | i | -2.0 | 0.606 | 0.384 | x
Cc1cccc(C(=O)N2CCCCCC2)c1 | 0.0763 | i | 0.2 | -0.422 | 0.268 | x
CCCc1cc(=O)[nH]c(SCC(=O)NC2CCCc3ccccc32)n1 (stereo unspecified) | -0.278 | x | x | -0.385 | x | x
CCCCC1OC2(C)OC(=N)C1(C#N)C(C#N)(C#N)C2c1ccccc1 (stereo unspecified) | -0.0797 | i | 0.5 | -4.47* | 0.0102 | +
O=C(CCl)N1N=C(c2ccco2)CC1c1cccs1 (stereo unspecified) | -1.2 | i | 0.5 | -4.3* | x | +
COc1cccc(CN2CCN(Cc3cccc4nonc34)CC2CCO)c1 (stereo unspecified) | 0.245 | i | -0.6 | -0.336 | -2.44 | x
Cc1ccc(C2=NN(C(=O)CCl)C(c3cccs3)C2)o1 (stereo unspecified) | -0.0151 | i | 0.8 | -4.1* | x | +
COc1ccc(C(=O)/C=C/C(=O)N(CC(=O)NC2CCCCC2)Cc2ccc(F)cc2)c(O)c1 | 0.374 | i | 0.2 | -4.54* | -0.211 | +
NC(=O)COC(=O)CSc1ccc2ccccc2c1 | 0.439 | i | -2.1 | -0.619 | -0.0531 | x
CCOC(=O)C1CCCN(C(=O)Cn2sc3nc(C)cc(C)c3c2=O)C1 (stereo unspecified) | 0.566 | i | -1.3 | -4.08* | x | u
CC(=O)Nc1ccccc1OCC(=O)NCCC1=CCCCC1 | -0.115 | i | 0.0 | -0.653 | -0.532 | x
COc1ccc(S(=O)(=O)NCC(c2cccnc2)N2CCN(c3ccccc3)CC2)cc1C (stereo unspecified) | 0.85 | i | 0.0 | -0.902 | -0.0922 | x
Cc1ccc(C(=O)N/C(=C\c2ccc(-c3cccc([N+](=O)[O-])c3)o2)C(=O)NC(C)(C)C)cc1 | -0.312 | i | 0.2 | -0.221 | x | x
CC1(C)CC(=O)C=C(NCCN2CCN(C(=S)Nc3ccccc3)CC2)C1 | -0.467 | x | x | 0.332 | x | x
O=C(NC(=S)Nc1ccc(-c2ccc(CO)o2)cc1)c1cccs1 | 1.21 | i | -0.8 | -6.62* | 0.398 | i
CC(=O)N1N=C(c2ccco2)CC1c1cccs1 (stereo unspecified) | x | i | -1.6 | -0.231 | x | x

Screening results deposited in PubChem by several laboratories.
